# From ChEMBL document CHEMBL4219103, “Design and synthesis of 1,4-substituted 1H-1,2,3-triazolo-quinazolin-4(3H)-ones by Huisgen 1,3-dipolar cycloaddition with PI3Kγ isoform selective activity” (Bioorg Med Chem Lett, 2018)
# The source made the active and inactive calls. The calls are words filed in the database; no cut-off is given here.
# Legend:
# COLO 205 = experiment: Antiproliferative activity against human COLO205 cells after 24 to 48 hrs by MTT assay; assay type: functional, cell-based
# MCF7 = experiment: Antiproliferative activity against human MCF7 cells after 24 to 48 hrs by MTT assay; assay type: functional, cell-based
# [1] = Antiproliferative activity against human FR2 cells after 24 to 48 hrs by MTT assay; assay type: cell-based
# HCT-116 = experiment: Antiproliferative activity against human HCT116 cells after 24 to 48 hrs by MTT assay; assay type: functional, cell-based
# HL-60 [2] = experiment: Antiproliferative activity against human HL60 cells after 24 to 48 hrs by MTT assay; assay type: functional, cell-based
# A549 = experiment: Antiproliferative activity against human A549 cells after 24 to 48 hrs by MTT assay; assay type: functional, cell-based
# [3] = target: T1, Phosphatidylinositol 4,5-bisphosphate 3-kinase catalytic subunit delta isoform (Homo sapiens, UniProt O00329); experiment: Inhibition of PI3K-delta (unknown origin) by cell free biochemical assay
# T1 sequence (O00329 whole entry): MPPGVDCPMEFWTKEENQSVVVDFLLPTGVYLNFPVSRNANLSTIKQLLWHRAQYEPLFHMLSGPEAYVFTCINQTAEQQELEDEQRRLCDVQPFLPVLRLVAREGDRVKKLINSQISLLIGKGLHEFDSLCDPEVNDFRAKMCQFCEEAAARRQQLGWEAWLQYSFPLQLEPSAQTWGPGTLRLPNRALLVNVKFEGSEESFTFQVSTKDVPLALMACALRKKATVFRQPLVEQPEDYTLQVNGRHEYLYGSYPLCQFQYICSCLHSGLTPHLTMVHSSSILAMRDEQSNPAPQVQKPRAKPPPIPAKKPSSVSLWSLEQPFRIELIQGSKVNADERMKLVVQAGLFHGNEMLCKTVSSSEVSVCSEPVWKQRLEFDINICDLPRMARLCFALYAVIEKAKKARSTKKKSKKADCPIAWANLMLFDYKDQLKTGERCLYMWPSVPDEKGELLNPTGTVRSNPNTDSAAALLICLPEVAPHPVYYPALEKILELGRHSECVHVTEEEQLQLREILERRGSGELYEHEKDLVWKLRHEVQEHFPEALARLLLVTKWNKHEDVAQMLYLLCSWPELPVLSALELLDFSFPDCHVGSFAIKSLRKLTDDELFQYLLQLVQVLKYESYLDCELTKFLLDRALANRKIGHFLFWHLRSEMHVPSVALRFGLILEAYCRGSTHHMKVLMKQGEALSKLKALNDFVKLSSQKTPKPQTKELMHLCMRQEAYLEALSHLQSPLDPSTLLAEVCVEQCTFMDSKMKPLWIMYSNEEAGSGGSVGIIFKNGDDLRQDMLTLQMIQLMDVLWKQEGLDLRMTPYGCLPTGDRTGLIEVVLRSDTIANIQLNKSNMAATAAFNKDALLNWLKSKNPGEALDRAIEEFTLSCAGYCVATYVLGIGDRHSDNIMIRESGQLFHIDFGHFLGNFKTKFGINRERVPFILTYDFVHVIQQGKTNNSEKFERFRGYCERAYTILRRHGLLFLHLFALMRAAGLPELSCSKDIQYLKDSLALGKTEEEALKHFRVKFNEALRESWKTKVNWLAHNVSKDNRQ
# HL-60 [4] = experiment: Downregulation of p110alpha protein expression levels in human HL60 cells at 1 uM after 2 hrs by Western blot analysis; assay type: functional, cell-based
# Summary of the method: (§1)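 HL-60 cells were exposed to test agent at 1 µM for short time intervals, including 2 h. Expression of the p110α, p110β, p110δ and p110γ isoforms was then assessed by western blotting. p110γ blots were also quantified by densitometry at each time point.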
# HL-60 [5] = experiment: Downregulation of p110gamma protein expression levels in human HL60 cells at 1 uM after 2 hrs by Western blot analysis relative to control; assay type: functional; summary of the method: as §1
# HL-60 [6] = experiment: Downregulation of p110beta protein expression levels in human HL60 cells at 1 uM after 2 hrs by Western blot analysis; assay type: functional, cell-based; summary of the method: as §1
# [7] = target: Phosphatidylinositol 4,5-bisphosphate 3-kinase catalytic subunit gamma isoform (Homo sapiens, UniProt P48736); experiment: Inhibition of PI3K-gamma (unknown origin) by cell free biochemical assay
# Sequence of Phosphatidylinositol 4,5-bisphosphate 3-kinase catalytic subunit gamma isoform (P48736 whole entry, canonical isoform): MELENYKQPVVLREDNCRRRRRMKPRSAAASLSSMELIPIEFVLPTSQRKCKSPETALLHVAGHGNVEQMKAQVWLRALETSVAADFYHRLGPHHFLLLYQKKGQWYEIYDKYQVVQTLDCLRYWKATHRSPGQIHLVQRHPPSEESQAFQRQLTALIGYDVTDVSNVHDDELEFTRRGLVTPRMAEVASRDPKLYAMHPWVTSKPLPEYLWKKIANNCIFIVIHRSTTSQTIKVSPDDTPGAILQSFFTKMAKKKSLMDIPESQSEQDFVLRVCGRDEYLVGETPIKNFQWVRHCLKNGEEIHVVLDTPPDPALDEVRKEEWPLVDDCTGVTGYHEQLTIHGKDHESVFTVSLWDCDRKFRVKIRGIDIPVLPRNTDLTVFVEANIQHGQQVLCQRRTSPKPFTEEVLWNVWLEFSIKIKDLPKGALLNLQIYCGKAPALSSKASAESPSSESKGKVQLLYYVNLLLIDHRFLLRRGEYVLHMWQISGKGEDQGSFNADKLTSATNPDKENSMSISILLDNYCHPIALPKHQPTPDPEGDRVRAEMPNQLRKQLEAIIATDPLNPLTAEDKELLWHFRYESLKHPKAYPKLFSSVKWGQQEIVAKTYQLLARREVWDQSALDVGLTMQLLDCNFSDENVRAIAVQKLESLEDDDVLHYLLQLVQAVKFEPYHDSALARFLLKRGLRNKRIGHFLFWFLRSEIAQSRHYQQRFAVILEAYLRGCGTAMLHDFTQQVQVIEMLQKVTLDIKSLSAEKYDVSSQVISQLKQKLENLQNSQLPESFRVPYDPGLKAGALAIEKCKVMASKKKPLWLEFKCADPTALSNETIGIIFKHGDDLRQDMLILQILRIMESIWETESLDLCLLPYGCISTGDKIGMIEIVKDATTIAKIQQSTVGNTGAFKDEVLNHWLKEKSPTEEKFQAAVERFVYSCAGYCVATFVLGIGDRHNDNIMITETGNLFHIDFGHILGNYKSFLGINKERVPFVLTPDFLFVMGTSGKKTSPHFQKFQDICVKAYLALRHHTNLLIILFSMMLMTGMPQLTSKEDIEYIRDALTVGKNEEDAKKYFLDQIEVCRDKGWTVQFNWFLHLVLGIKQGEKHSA
# Homo sapiens = organism: Homo sapiens; experiment: Selectivity index, ratio of IC50 for PI3K-delta (unknown origin) to IC50 for PI3K-gamma (unknown origin)
# HL-60 [8] = experiment: Downregulation of p110delta protein expression levels in human HL60 cells at 1 uM after 2 hrs by Western blot analysis; assay type: functional, cell-based; summary of the method: as §1
# [9] = target: Phosphatidylinositol 4,5-bisphosphate 3-kinase catalytic subunit alpha isoform (Homo sapiens, UniProt P42336); experiment: Inhibition of PI3K-alpha (unknown origin) by cell free biochemical assay
# Sequence of Phosphatidylinositol 4,5-bisphosphate 3-kinase catalytic subunit alpha isoform (P42336 whole entry, canonical isoform): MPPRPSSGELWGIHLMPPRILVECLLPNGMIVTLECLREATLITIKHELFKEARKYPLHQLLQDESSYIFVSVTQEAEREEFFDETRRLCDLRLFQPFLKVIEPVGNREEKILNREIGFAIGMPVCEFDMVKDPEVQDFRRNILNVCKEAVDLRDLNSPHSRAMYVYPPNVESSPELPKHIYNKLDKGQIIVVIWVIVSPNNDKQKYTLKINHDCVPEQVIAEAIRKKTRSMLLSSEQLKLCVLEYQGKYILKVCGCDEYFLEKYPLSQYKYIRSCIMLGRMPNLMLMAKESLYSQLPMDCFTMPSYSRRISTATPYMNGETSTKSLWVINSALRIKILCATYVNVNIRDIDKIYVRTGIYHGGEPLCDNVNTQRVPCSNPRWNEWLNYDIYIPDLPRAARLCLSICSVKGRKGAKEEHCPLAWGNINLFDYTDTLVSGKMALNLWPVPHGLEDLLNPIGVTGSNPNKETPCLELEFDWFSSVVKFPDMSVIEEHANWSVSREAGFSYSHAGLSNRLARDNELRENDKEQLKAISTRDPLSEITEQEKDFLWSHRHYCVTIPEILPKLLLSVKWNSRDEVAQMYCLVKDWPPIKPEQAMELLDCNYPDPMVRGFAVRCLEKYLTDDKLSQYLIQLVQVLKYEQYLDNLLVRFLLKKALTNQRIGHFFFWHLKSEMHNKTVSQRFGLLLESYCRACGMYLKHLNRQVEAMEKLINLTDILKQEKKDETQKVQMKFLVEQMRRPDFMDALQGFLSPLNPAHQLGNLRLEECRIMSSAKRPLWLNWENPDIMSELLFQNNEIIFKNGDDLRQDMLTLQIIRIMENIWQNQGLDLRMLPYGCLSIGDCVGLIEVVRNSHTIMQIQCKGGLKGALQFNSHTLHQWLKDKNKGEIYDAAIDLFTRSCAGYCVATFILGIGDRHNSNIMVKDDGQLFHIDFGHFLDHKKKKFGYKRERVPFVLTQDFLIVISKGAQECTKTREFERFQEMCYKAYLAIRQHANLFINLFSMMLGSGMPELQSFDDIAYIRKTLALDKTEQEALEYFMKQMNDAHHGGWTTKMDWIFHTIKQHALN
# [10] = target: Phosphatidylinositol 4,5-bisphosphate 3-kinase catalytic subunit beta isoform (Homo sapiens, UniProt P42338); experiment: Inhibition of PI3K-beta (unknown origin) by cell free biochemical assay
# Sequence of Phosphatidylinositol 4,5-bisphosphate 3-kinase catalytic subunit beta isoform (P42338 whole entry, canonical isoform): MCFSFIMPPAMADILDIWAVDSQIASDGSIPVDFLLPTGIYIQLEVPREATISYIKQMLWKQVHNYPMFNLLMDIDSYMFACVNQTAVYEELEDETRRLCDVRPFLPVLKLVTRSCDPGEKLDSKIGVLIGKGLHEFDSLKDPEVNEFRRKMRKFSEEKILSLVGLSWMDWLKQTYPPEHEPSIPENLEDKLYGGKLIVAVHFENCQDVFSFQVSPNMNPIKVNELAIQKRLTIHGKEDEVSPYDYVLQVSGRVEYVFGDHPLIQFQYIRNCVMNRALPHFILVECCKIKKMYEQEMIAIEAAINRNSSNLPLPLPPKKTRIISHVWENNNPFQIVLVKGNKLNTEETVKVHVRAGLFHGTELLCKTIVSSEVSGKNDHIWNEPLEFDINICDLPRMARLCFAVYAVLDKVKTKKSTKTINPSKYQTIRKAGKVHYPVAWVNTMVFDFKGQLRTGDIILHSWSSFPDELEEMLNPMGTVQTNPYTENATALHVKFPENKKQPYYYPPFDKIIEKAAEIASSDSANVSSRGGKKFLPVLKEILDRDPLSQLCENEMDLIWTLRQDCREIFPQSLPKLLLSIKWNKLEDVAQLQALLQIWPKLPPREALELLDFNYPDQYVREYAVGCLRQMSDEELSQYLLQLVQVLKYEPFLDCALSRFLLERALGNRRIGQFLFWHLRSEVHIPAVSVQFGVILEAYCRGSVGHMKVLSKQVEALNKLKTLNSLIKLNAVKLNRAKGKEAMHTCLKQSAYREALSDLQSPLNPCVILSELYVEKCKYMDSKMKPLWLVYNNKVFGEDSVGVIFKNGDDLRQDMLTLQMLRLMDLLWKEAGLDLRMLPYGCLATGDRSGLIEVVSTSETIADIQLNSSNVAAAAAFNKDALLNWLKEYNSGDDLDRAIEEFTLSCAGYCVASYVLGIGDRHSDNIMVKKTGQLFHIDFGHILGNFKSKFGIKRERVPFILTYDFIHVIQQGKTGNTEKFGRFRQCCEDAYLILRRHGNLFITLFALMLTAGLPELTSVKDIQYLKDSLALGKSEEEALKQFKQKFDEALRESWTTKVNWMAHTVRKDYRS
SMILES,IC50 (COLO 205),IC50 (MCF7),IC50 [1],IC50 (HCT-116),IC50 (HL-60 [2]),IC50 (A549),IC50 [3],Activity (HL-60 [4]),Activity (HL-60 [5]),Activity (HL-60 [6]),IC50 [7],Ratio IC50 (Homo sapiens),Activity (HL-60 [8]),IC50 [9],IC50 [10]
Cc1ccccc1-n1c(Cn2cc(-c3ccccc3F)nn2)nc2cccc(C)c2c1=O,> 10 µM,> 10 µM,> 10 µM,> 10 µM,> 10 µM,> 10 µM,–,–,–,–,–,–,–,–,–
Cc1ccccc1-n1c(Cn2cc(-c3ccccc3F)nn2)nc2ccccc2c1=O,> 10 µM,> 10 µM,> 10 µM,> 10 µM,> 10 µM,> 10 µM,–,–,–,–,–,–,–,–,–
Cc1cc(OCc2cn(Cc3nc4cccc(C)c4c(=O)n3-c3ccccc3C)nn2)ccc1Cl,> 10 µM,> 10 µM,> 10 µM,> 10 µM,> 10 µM,> 10 µM,–,–,–,–,–,–,–,–,–
Cc1ccccc1-n1c(Cn2cc(-c3ccc(-c4ccccc4)cc3)nn2)nc2ccccc2c1=O,> 10 µM,> 10 µM,> 10 µM,> 10 µM,> 10 µM,> 10 µM,–,–,–,–,–,–,–,–,–
Cc1ccccc1-n1c(Cn2cc(COc3cccc(F)c3)nn2)nc2ccccc2c1=O,> 10 µM,> 10 µM,> 10 µM,> 10 µM,> 10 µM,> 10 µM,–,–,–,–,–,–,–,–,–
COc1ccc(-c2cn(Cc3nc4cccc(C)c4c(=O)n3-c3ccccc3C)nn2)c(C)c1,> 10 µM,> 10 µM,> 10 µM,> 10 µM,1 µM,> 10 µM,10 µM,inactive,>50%,inactive,3000 nM,3,inactive,290 µM,355 µM
Cc1ccccc1-n1c(Cn2cc(-c3ccc(OC(F)(F)F)cc3)nn2)nc2cccc(C)c2c1=O,> 10 µM,> 10 µM,> 10 µM,> 10 µM,> 10 µM,> 10 µM,–,–,–,–,–,–,–,–,–
Cc1ccccc1-n1c(Cn2cc(CNS(=O)(=O)c3ccc(F)cc3F)nn2)nc2cccc(C)c2c1=O,> 10 µM,> 10 µM,> 10 µM,> 10 µM,> 10 µM,> 10 µM,–,–,–,–,–,–,–,–,–
Cc1ccccc1-n1c(Cn2cc(-c3ccccc3)nn2)nc2ccccc2c1=O,> 10 µM,> 10 µM,> 10 µM,> 10 µM,> 10 µM,> 10 µM,–,–,–,–,–,–,–,–,–
Cc1ccc(NCc2cn(Cc3nc4cccc(C)c4c(=O)n3-c3ccccc3C(F)(F)F)nn2)cc1C,> 10 µM,> 10 µM,> 10 µM,> 10 µM,> 10 µM,> 10 µM,–,–,–,–,–,–,–,–,–
Cc1ccccc1-n1c(Cn2cc(-c3cc(C(F)(F)F)cc(C(F)(F)F)c3)nn2)nc2ccccc2c1=O,> 10 µM,> 10 µM,> 10 µM,> 10 µM,> 10 µM,> 10 µM,–,–,–,–,–,–,–,–,–
Cc1ccccc1-n1c(Cn2cnc3c(N)ncnc32)nc2cccc(C)c2c1=O,> 10 µM,> 10 µM,> 10 µM,> 10 µM,1 µM,> 10 µM,–,–,–,–,–,–,–,–,–
Cc1ccccc1-n1c(Cn2cc(-c3ccccc3C(F)(F)F)nn2)nc2ccccc2c1=O,> 10 µM,> 10 µM,> 10 µM,> 10 µM,> 10 µM,> 10 µM,–,–,–,–,–,–,–,–,–
Cc1cccc(OCc2cn(Cc3nc4ccccc4c(=O)n3-c3ccccc3C)nn2)c1,> 10 µM,> 10 µM,> 10 µM,> 10 µM,> 10 µM,> 10 µM,–,–,–,–,–,–,–,–,–
Cc1ccccc1-n1c(Cn2cc(-c3ccccc3C(F)(F)F)nn2)nc2cccc(C)c2c1=O,> 10 µM,> 10 µM,> 10 µM,> 10 µM,> 10 µM,> 10 µM,–,–,–,–,–,–,–,–,–
Cc1cccc2nc(Cn3cc(-c4ccccc4)nn3)n(-c3ccccc3C(F)(F)F)c(=O)c12,> 10 µM,> 10 µM,> 10 µM,> 10 µM,> 10 µM,> 10 µM,–,–,–,–,–,–,–,–,–
Cc1ccccc1-n1c(Cn2cc(-c3ccccc3)nn2)nc2cccc(C)c2c1=O,> 10 µM,> 10 µM,> 10 µM,> 10 µM,1 µM,> 10 µM,5 µM,inactive,>50%,inactive,1000 nM,5,inactive,250 µM,430 µM
Cc1ccccc1-n1c(Cn2cc(-c3ccc(Br)cc3)nn2)nc2cccc(C)c2c1=O,> 10 µM,> 10 µM,> 10 µM,> 10 µM,> 10 µM,> 10 µM,–,–,–,–,–,–,–,–,–
COc1ccc(S(=O)(=O)NCc2cn(Cc3nc4ccccc4c(=O)n3-c3ccccc3C)nn2)cc1,> 10 µM,> 10 µM,> 10 µM,> 10 µM,> 10 µM,> 10 µM,–,–,–,–,–,–,–,–,–
Cc1ccccc1-n1c(Cn2cc(-c3cccnc3)nn2)nc2cccc(C)c2c1=O,> 10 µM,> 10 µM,> 10 µM,> 10 µM,> 10 µM,> 10 µM,–,–,–,–,–,–,–,–,–
Cc1ccccc1-n1c(Cn2cc(CNS(=O)(=O)c3ccccc3)nn2)nc2cccc(C)c2c1=O,> 10 µM,> 10 µM,> 10 µM,> 10 µM,> 10 µM,> 10 µM,–,–,–,–,–,–,–,–,–
Cc1ccccc1-n1c(Cn2cc(-c3ccc(Br)cc3)nn2)nc2ccccc2c1=O,> 10 µM,> 10 µM,> 10 µM,> 10 µM,> 10 µM,> 10 µM,–,–,–,–,–,–,–,–,–
COc1ccc(OCc2cn(Cc3nc4ccccc4c(=O)n3-c3ccccc3C)nn2)cc1,> 10 µM,> 10 µM,> 10 µM,> 10 µM,> 10 µM,> 10 µM,–,–,–,–,–,–,–,–,–
Cc1ccccc1-n1c(Cn2cc(-c3ccc(-c4ccccc4)cc3)nn2)nc2cccc(C)c2c1=O,> 10 µM,> 10 µM,> 10 µM,> 10 µM,> 10 µM,> 10 µM,–,–,–,–,–,–,–,–,–
Cc1ccc(-c2cn(Cc3nc4cccc(C)c4c(=O)n3-c3ccccc3C)nn2)cc1,> 10 µM,> 10 µM,> 10 µM,> 10 µM,> 10 µM,> 10 µM,–,–,–,–,–,–,–,–,–
COc1ccc(-c2cn(Cc3nc4cccc(C)c4c(=O)n3-c3ccccc3C(F)(F)F)nn2)c(C)c1,> 10 µM,> 10 µM,> 10 µM,> 10 µM,> 10 µM,> 10 µM,–,–,–,–,–,–,–,–,–
Cc1cccc2nc(Cn3cc(-c4cccnc4)nn3)n(-c3ccccc3C(F)(F)F)c(=O)c12,> 10 µM,> 10 µM,> 10 µM,> 10 µM,> 10 µM,> 10 µM,–,–,–,–,–,–,–,–,–
